Experimental data: ChEMBL document CHEMBL1144746, “Structural simplification of bioactive natural products with multicomponent synthesis. 2. antiproliferative and antitubulin activities of pyrano[3,2-c]pyridones and pyrano[3,2-c]quinolones” (2008)
The source made the active and inactive calls. The rule behind the calls is not given here.

Tests used:
HeLa = assay: Antiproliferative activity against human HeLa cells assessed as cell viability after 48 hrs by MTT assay; type: functional
Procedure, shortened: (§1)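 Cells plated at 2 × 10^4 cells/mL and allowed to adhere for 24 h, then exposed to compounds for 48 h. MTT reagent (5 mg/mL stock) added for 2 h, formazan dissolved in DMSO, OD read at 490 nm.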

MCF7 = assay: Antiproliferative activity against human MCF7 cells assessed as cell viability after 48 hrs by MTT assay; type: functional; conditions: MCF7, 48 h; procedure, shortened: as §1
Jurkat [1] = assay: Induction of apoptosis in human Jurkat cells at 5 uM by annexin V/propidium iodide assay; type: functional, cell-based
Procedure, shortened: (§2)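 Jurkat cells at 2 × 10^5 cells/mL exposed to compounds, with DMSO control. Exposure was 5 μM for 36 h, 1 μM for 12–60 h, or 48 h across a range of doses. Cells stained with Annexin-V-FITC/propidium iodide in HHB with CaCl2 for 20 min at 37 °C. Flow cytometry gives % Annexin-V-positive cells; four replicates, experiment repeated twice.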

Jurkat [2] = assay: Cell cycle arrest in human Jurkat cells assessed as accumulation at G2/M phase at 1 uM after 24 hrs by flow cytometry; type: functional
Procedure, shortened: (§3)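 Cells stained with Vybrant DyeCycle Orange in HHB (1 μL dye per mL) for 30 min at 37 °C in the dark, then analysed by flow cytometry. % relative DNA content ± SD, two independent experiments each in triplicate.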

Jurkat [3] = assay: Induction of apoptosis in human Jurkat cells assessed as morphological changes after 2 hrs by light microscopy; type: functional, cell-based
Procedure, shortened: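 Jurkat cells exposed to compound at 1 μM for 2 h, with 0.1% DMSO as control. Finger-like extensions and shriveling scored by light microscopy.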

Jurkat [4] = assay: Induction of apoptosis in human Jurkat cells by annexin V/propidium iodide assay; type: functional, cell-based; conditions: TDE = time-dependent effect; procedure, shortened: as §2
Bos taurus [5] = organism: Bos taurus; assay: Inhibition of bovine tubulin polymerization at 25 uM
Procedure, shortened: (§4)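 Purified bovine tubulin incubated at 37 °C in buffer with 10% glycerol and 1 mM GTP, each agent in a separate run against a 0.05% DMSO control. Polymerization followed kinetically by fluorescence increase on a plate reader.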

Jurkat [6] = assay: Induction of apoptosis in human Jurkat cells at 100 nM by annexin V/propidium iodide assay
Jurkat [7] = assay: Induction of apoptosis in human Jurkat cells assessed as oligonucleosomal DNA fragments at 1.5 uM after 36 hrs by DNA laddering assay; type: functional, cell-based
Procedure, shortened: (§5)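 About 1 × 10^6 Jurkat cells treated for 36 h. Cells lysed in Tris-HCl pH 8/EDTA/0.5% SDS/proteinase K at 55 °C for 60 min, then RNase at 55 °C for 60 min. Cleared lysate run on a 1.5% agarose gel with ethidium bromide at 80 V for about 1 h and viewed under UV.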

Jurkat [8] = assay: Cell cycle arrest in human Jurkat cells assessed as accumulation at G0/G1 phase at 1 uM after 24 hrs by flow cytometry; type: functional; procedure, shortened: as §3
Jurkat [9] = assay: Cell cycle arrest in human Jurkat cells assessed as accumulation at S phase at 1 uM after 24 hrs by flow cytometry; type: functional; procedure, shortened: as §3
Bos taurus [10] = organism: Bos taurus; assay: Induction of bovine tubulin polymerization at 3 uM relative to control; procedure, shortened: as §4
Jurkat [11] = assay: Induction of apoptosis in human Jurkat cells assessed as oligonucleosomal DNA fragments at 0.4 uM after 36 hrs by DNA laddering assay; type: functional, cell-based; procedure, shortened: as §5

| Structure (SMILES) | GI50 (HeLa) | GI50 (MCF7) | further results |
| --- | --- | --- | --- |
| Cn1c(=O)c2c(c3ccccc31)OC(N)=C(C#N)C2c1cccc(Cl)c1Cl (stereo not given) | 1800 nM | > 50000 nM |  |
| Cn1c(=O)c2c(c3ccccc31)OC(N)=C(C#N)C2c1cncc(Br)c1 (stereo not given) | 13 nM | 15 nM |  |
| COc1cc(C2C(C#N)=C(N)Oc3c2c(=O)n(C)c2ccccc32)cc(OC)c1OC (stereo not given) | 240 nM | 1000 nM |  |
| CCOc1c(Br)cc(C2C(C#N)=C(N)Oc3cc(C)n(C)c(=O)c32)cc1OC (stereo not given) | 1100 nM |  | Activity (Jurkat [1]): Active |
| Cc1cc2c(c(=O)n1C)C(c1cccc(Br)c1)C(C#N)=C(N)O2 (stereo not given) | 6500 nM |  | Activity (Jurkat [1]): Active |
| COc1cc(C2C(C#N)=C(N)Oc3c2c(=O)n(C)c2ccccc32)cc(Br)c1O (stereo not given) | 47 nM | 390 nM | Activity (Jurkat [2]): 47%; Activity (Jurkat [3]): Active; Activity (Jurkat [4]): tde; Activity (Bos taurus [5]): Active; Activity (Jurkat [6]): Active; Activity (Jurkat [7]): Active; Activity (Jurkat [8]): 27%; Activity (Jurkat [9]): 22% |
| COc1cc(C2C(C#N)=C(N)Oc3cc(C)n(C)c(=O)c32)cc(OC)c1OC (stereo not given) | 43300 nM |  |  |
| Cn1c(=O)c2c(c3ccccc31)OC(N)=C(C#N)C2c1cccc([N+](=O)[O-])c1 (stereo not given) | 320 nM | 1100 nM |  |
| Cn1c(=O)c2c(c3ccccc31)OC(N)=C(C#N)C2c1cc(Br)cc(Br)c1 (stereo not given) | 77 nM | 75 nM |  |
| Cn1c(=O)c2c(c3ccccc31)OC(N)=C(C#N)C2c1ccc(Cl)c(Cl)c1 (stereo not given) | 300 nM | 2500 nM |  |
| Cc1cc2c(c(=O)n1C)C(c1ccc(Cl)c(Cl)c1)C(C#N)=C(N)O2 (stereo not given) | 18300 nM |  | Activity (Jurkat [1]): inactive |
| Cn1c(=O)c2c(c3ccccc31)OC(N)=C(C#N)C2c1ccco1 (stereo not given) | 22000 nM | 35000 nM |  |
| COc1cc(C2C(C#N)=C(N)Oc3c2c(=O)n(C)c2ccccc32)ccc1O (stereo not given) | 630 nM | 500 nM |  |
| COc1cc(C2C(C#N)=C(N)Oc3cc(C)n(C)c(=O)c32)cc(Br)c1OC(C)=O (stereo not given) | 3500 nM |  | Activity (Jurkat [1]): Active |
| COc1ccc(CCn2c(C)cc3c(c2=O)C(c2cc(OC)c(OC)c(OC)c2)C(C#N)=C(N)O3)cc1OC (stereo not given) | 22700 nM |  | Activity (Jurkat [1]): inactive |
| Cc1ccc(C2C(C#N)=C(N)Oc3c2c(=O)n(C)c2ccccc32)o1 (stereo not given) | 3900 nM | 5100 nM |  |
| Cn1c(=O)c2c(c3ccccc31)OC(N)=C(C#N)C2c1c(Cl)cccc1Cl (stereo not given) | > 50000 nM | 36000 nM |  |
| COc1cc(C2C(C#N)=C(N)Oc3c2c(=O)n(C)c2ccccc32)cc(Br)c1OC (stereo not given) | 14 nM | 380 nM | Activity (Jurkat [2]): 49%; Activity (Jurkat [3]): Active; Activity (Bos taurus [5]): Active; Activity (Jurkat [7]): Active; Activity (Jurkat [8]): 20%; Activity (Jurkat [9]): 28% |
| COc1cc(C2C(C#N)=C(N)Oc3cc(C)n(C)c(=O)c32)cc(Br)c1O (stereo not given) | 2700 nM |  | Activity (Jurkat [1]): Active |
| Cn1c(=O)c2c(c3ccccc31)OC(N)=C(C#N)C2c1ccccc1[N+](=O)[O-] (stereo not given) | 5000 nM | 3500 nM |  |

| Structure (SMILES) | GI50 (HeLa) | GI50 (MCF7) | further results |
| --- | --- | --- | --- |
| Cn1c(=O)c2c(c3ccccc31)OC(N)=C(C#N)C2c1cc(Br)c(O)c(Br)c1 (stereo not given) | 270 nM | 430 nM |  |
| COc1cc(C2C(C#N)=C(N)Oc3c2c(=O)n(C)c2ccccc32)cc(Br)c1OC(C)=O (stereo not given) | 180 nM | 25 nM |  |
| CC(=O)O[C@H]1C(=O)[C@@]2(C)[C@H]([C@H](OC(=O)c3ccccc3)[C@]3(O)C[C@H](OC(=O)[C@H](O)[C@@H](NC(=O)c4ccccc4)c4ccccc4)C(C)=C1C3(C)C)[C@]1(OC(C)=O)CO[C@@H]1C[C@@H]2O |  |  | Activity (Bos taurus [10]): Active; Activity (Jurkat [11]): Active |
| Cn1c(=O)c2c(c3ccccc31)OC(N)=C(C#N)C2c1cccc(F)c1 (stereo not given) | 300 nM | 1000 nM |  |
| COc1cc(C2C(C#N)=C(N)Oc3cc(C)n(C)c(=O)c32)cc(Br)c1OC (stereo not given) | 580 nM |  | Activity (Jurkat [1]): Active |
| Cn1c(=O)c2c(c3ccccc31)OC(N)=C(C#N)C2c1ccc(F)c(Br)c1 (stereo not given) | 270 nM | 810 nM |  |
| Cc1cc2c(c(=O)n1C)C(c1cccc([N+](=O)[O-])c1)C(C#N)=C(N)O2 (stereo not given) | 35000 nM |  |  |
| COc1cc(C2C(C#N)=C(N)Oc3c2c(=O)n(C)c2ccccc32)cc([N+](=O)[O-])c1O (stereo not given) | 630 nM | 710 nM |  |
| Cc1cc2c(c(=O)n1C)C(c1ccc(F)c(Br)c1)C(C#N)=C(N)O2 (stereo not given) | 6400 nM |  | Activity (Jurkat [1]): Active |
| Cn1c(=O)c2c(c3ccccc31)OC(N)=C(C#N)C2c1cccc(Br)c1 (stereo not given) | 740 nM | 3 nM |  |
| Cn1c(=O)c2c(c3ccccc31)OC(N)=C(C#N)C2c1cccnc1 (stereo not given) | 2000 nM | > 50000 nM |  |
| Cn1c(=O)c2c(c3ccccc31)OC(N)=C(C#N)C2c1cccc(Cl)c1 (stereo not given) | 150 nM | 2200 nM |  |
| COc1ccc(C2C(C#N)=C(N)Oc3c2c(=O)n(C)c2ccccc32)cc1O (stereo not given) | > 50000 nM | > 50000 nM |  |
| Cc1cc2c(c(=O)n1C)C(c1ccc(C(C)C)cc1)C(C#N)=C(N)O2 (stereo not given) | > 100000 nM |  | Activity (Jurkat [1]): inactive |
| Cn1c(=O)c2c(c3ccccc31)OC(N)=C(C#N)C2c1ccncc1 (stereo not given) | > 50000 nM | 32000 nM |  |
| Cn1c(=O)c2c(c3ccccc31)OC(N)=C(C#N)C2c1ccccc1 (stereo not given) | 390 nM | 3380 nM |  |
| COc1ccc(C2C(C#N)=C(N)Oc3c2c(=O)n(C)c2ccccc32)cc1Br (stereo not given) | 410 nM | 500 nM |  |
| Cc1cc2c(c(=O)o1)C(c1cccc(Br)c1)C(C#N)=C(N)O2 (stereo not given) | > 100000 nM |  |  |
| COc1cc([C@@H]2c3cc4c(cc3[C@H](O)[C@H]3COC(=O)[C@H]23)OCO4)cc(OC)c1OC |  |  | Activity (Bos taurus [5]): Active |
| Cc1cc2c(c(=O)n1C)C(c1ccc(N(C)C)c(Br)c1)C(C#N)=C(N)O2 (stereo not given) | 330 nM |  | Activity (Jurkat [1]): Active |
